In ChEMBL document CHEMBL1135792, “Inhibition of the antibacterial target UDP-(3-O-acyl)-N-acetylglucosamine deacetylase (LpxC): isoxazoline zinc amidase inhibitors bearing diverse metal binding groups” (J Med Chem, 2002):
pIC50, pKi: −log10 of the molar value. In brackets after ≈: the same amount, converted by molar mass.

Tests used:
Escherichia coli [1] = assay: Inhibition of EnvAl Escherichia coli growth in vitro.; format: functional
[2] = target: T1, UDP-3-O-acyl-N-acetylglucosamine deacetylase (Escherichia coli K-12, UniProt P0A725); assay: Inhibition of Escherichia coli LpxC(UDP-3-O-[R-3-hydroxymyristoyl]-GlcNAc deacetylase.
T1 sequence (P0A725 whole entry): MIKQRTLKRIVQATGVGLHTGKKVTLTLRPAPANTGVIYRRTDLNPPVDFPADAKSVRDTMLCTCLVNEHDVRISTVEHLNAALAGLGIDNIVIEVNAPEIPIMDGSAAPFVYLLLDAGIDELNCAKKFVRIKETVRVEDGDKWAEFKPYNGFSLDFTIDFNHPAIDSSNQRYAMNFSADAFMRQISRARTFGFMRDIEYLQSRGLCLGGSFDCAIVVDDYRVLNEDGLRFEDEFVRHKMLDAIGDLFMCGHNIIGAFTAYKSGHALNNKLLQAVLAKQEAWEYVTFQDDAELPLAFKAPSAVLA
Outline: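 Purified E. coli LpxC (2.5 nM) preincubated 30 min on ice with inhibitor (0.1-500 µg/mL) and 1 mg/mL BSA. Stopped with NaOH, substrate and product separated by PEI-cellulose TLC, phosphorimaged. IC50 from eq 1.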

Escherichia coli [3] = assay: Inhibition of Escherichia coli growth in vitro.; format: functional
Escherichia coli [4] = assay: Inhibitory activity measured against Escherichia coli; format: functional
Escherichia coli [5] = assay: Antibacterial activity against EnvA1 Escherichia coli; format: functional
Escherichia coli [6] = assay: Inhibition of Escherichia coli LpxC in a second order rate constant
Outline: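 Purified E. coli LpxC (100 µM) preincubated at 30 °C with inhibitor (0-0.8 mM) in 100 mM bis-Tris pH 7, 12% DMF. Aliquots taken over time, diluted 10-fold into 27 mM UDP-GlcNAc, bis-Tris pH 7, 30 °C. UDP-GlcN read by fluorescamine (ex 395/em 485 nm). Pseudo-first-order kobs fit to exponential decay, then plotted against inhibitor concentration and fit by eq 2.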

Escherichia coli [7] = assay: Antibacterial activity against Escherichia coli

Compound	zone diameter (Escherichia coli [1]) [mm]	pIC50 [2]	zone diameter (Escherichia coli [3]) [mm]	zone diameter (Escherichia coli [4]) [mm]	MIC (Escherichia coli [5]) [µg/mL]	pKi (Escherichia coli [6])	MIC (Escherichia coli [7]) [µg/mL]
COc1ccc(C2=NOC(S(N)(=O)=O)C2)cc1 (centres undefined)	< 6	< 2.92	< 6				
COc1ccc(C2=NO[C@@H](C(=O)NO)C2)cc1	< 6		< 6				
COc1ccc(C2=N[C@@H](C(=O)NO)CO2)cc1	24	5.52	11				
COc1ccc(C2=NO[C@H](C(=O)NO)C2)cc1	26	5.36		< 6	3.9 (≈ 16.5 µM)		
COc1ccc(C2=NOC([C@H]3CS3)C2)cc1 (some centres undefined)	< 6		< 6			3.10	
COc1ccc(C2=NOC([C@@H]3CS3)C2)cc1 (some centres undefined)	< 6		< 6			3.52	
COc1ccc(C2=NOC(C(=O)CS)C2)cc1 (racemic)	< 6	4.57	< 6				
COc1ccc(C2=NOC(C(=O)NCO)C2)cc1 (racemic)	< 6	< 3.40	< 6				
COc1ccc(C2=NOC(S(C)(=O)=O)C2)cc1 (racemic)	< 6	< 3.41	< 6				
COc1ccc(C2=NOC(P(=O)(O)O)C2)cc1 (racemic)	< 6	5.40	< 6				
COc1ccc(C2=NOC(C(=O)Nc3ccccn3)C2)cc1 (racemic)	< 6	< 3.47	< 6				
COc1ccc(C2=NOC(C(=O)NNC=O)C2)cc1 (racemic)	< 6	3.40	< 6				
COc1ccc(C2=NOC(C(=O)CSC(C)=O)C2)cc1 (racemic)	< 6	4.92	< 6				
COc1ccc(C2=NOC(C(=O)NN)C2)cc1 (racemic)	< 6	< 3.37	< 6				
COc1ccc(C2=NOC(P(C)(=O)O)C2)cc1 (racemic)	< 6	3.77	< 6				
COc1ccc(C2=NOC(C(=O)NO)C2)cc1 (racemic)	21	4.89	< 6				
COc1ccc(C2=NOC(CS)C2)cc1 (racemic)	< 6	4.66	< 6				
COc1ccc(C2=NOC(C(=O)O)C2)cc1 (racemic)	< 6	< 3.35	< 6				
COc1ccc(C2=NOC(C(=O)Nc3nccs3)C2)cc1 (racemic)	< 6	< 3.41	< 6				
COc1ccc(C2=NO[C@@H]([C@@H](O)CS)C2)cc1 (relative stereo)	< 6	< 3.40	< 6				
COc1ccc(C2=NO[C@@H]([C@H](O)CS)C2)cc1 (relative stereo)	< 6	< 3.40	< 6				
CO[C@H]1/C=C/O[C@@]2(C)Oc3c(C)c(O)c4c(O)c(c(/C=N/N5CCN(C)CC5)c(O)c4c3C2=O)NC(=O)/C(C)=C\C=C\[C@H](C)[C@H](O)[C@@H](C)[C@@H](O)[C@@H](C)[C@H](OC(C)=O)[C@@H]1C [RIFAMPIN]							2 (≈ 2.43 µM)
